Source: PubChem
Only some compounds are listed: those with a hit (about 2.5% of all), similar ones and a draw of the others.
DSG3 Ab inh = human desmoglein-3 autoantibody binding inhibition; DSG3-coupled beads, scFv-anti-DSG3-GFP binding, flow cytometry; hits give low values; actives 0.48% (n = 310,000); P32926; binding (percent of control), % at 10 µM;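 active means binding more than 3 SD below its plate's average and above zero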;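 further: hits lower antibody fragment binding to DSG3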
TRPC4 block = blocks the mouse TRPC4 cation channel; HEK293 TRPC4beta/mu-opioid, DAMGO-evoked Fluo4 calcium flux; hits give low values; actives 0.39% (n = 300,000); B-score at 10 µM;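 active means B-score over 3 SD under the library average, no early fluorescence shift, positive overall ratio signal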
Target sequence (Q9QUQ5 whole entry, looked up): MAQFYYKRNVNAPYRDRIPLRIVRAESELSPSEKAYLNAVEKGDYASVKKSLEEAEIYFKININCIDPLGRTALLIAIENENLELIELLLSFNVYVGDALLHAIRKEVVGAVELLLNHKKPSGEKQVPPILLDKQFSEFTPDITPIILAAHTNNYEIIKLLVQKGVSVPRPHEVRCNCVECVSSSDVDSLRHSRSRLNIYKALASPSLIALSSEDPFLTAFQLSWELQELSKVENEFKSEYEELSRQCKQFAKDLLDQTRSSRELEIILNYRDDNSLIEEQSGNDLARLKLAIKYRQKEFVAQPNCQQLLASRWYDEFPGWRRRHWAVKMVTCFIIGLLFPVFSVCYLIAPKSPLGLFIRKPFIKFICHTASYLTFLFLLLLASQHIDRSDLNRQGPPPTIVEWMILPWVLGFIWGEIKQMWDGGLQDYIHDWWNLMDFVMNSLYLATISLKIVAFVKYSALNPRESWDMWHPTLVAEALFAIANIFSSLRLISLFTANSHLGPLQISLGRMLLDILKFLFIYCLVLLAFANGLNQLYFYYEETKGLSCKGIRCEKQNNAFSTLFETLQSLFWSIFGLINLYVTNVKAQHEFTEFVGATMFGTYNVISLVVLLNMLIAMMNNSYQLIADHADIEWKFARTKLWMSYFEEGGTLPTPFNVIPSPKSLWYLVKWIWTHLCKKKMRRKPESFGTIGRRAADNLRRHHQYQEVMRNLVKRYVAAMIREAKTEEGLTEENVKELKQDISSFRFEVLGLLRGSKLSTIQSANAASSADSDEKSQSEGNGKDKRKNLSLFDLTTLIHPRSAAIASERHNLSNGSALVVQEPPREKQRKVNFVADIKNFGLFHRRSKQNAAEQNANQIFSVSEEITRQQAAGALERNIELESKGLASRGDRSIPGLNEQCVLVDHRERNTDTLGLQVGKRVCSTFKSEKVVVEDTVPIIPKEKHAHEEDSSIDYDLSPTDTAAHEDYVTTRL
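Assay system: TRPC4beta/mu-opioid receptor HEK293 cell line; compound dosing: single concentration per test compound; detection: Fluo4 Ca2+ flux fluorescence; evaluation: per-well B score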
TRPC4 agonist = TRPC4 (mouse) channel activation. AID 2237. Q9QUQ5. HEK293 TRPC4beta/mu-opioid, Fluo4 calcium fluorescence; hits give high values. actives 0.49% (n = 310,000). B-score at 10 µM;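 active means B-score above 5 SD of library B-scores, and initial fluorescence ratio not above library mean plus 5 SD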;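 further: positive B-score marks a calcium rise read as TRPC4 activation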
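Test system: HEK293 cells stably co-expressing mouse TRPC4beta and mu-opioid receptor | Schedule: Fluo4 dye loading 45 min at room temperature, 110 s recording | Measured by: Kinetic Fluo4 calcium fluorescence, 5 s baseline at 1 Hz | Evaluation: B score of integrated ratio | Controls: Buffer (low) and maximal DAMGO (high)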
TRPC6 activator = mouse TRPC6 channel activation; actives 0.13% (n = 310,000); B-score at 10 µM; Q61143; HEK293-TRPC6 membrane potential dye fluorescence; hits give high values;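 active means B-score of the integrated fluorescence ratio above library mean plus 3 SD, and starting fluorescence ratio within library mean plus 5 SD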;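 further: higher score means more depolarization so channel activation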
TRPC4 potent = allosterically enhances the mouse TRPC4 cation channel; HEK293 TRPC4beta/mu-opioid, DAMGO EC20, Fluo-4 Ca2+ flux; hits give high values; AID 2227; actives 0.42% (n = 310,000); B-score at 10 µM; Q9QUQ5;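 active means B-score of calcium response area above 5 SD of library B-scores, with initial fluorescence ratio within 5 SD of library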
TRPC6 inh = inhibitors of mouse TRPC6 channel; HEK293-TRPC6, membrane potential dye, ACh-evoked depolarization; hits give low values; B-score at 10 µM; actives 1.1% (n = 310,000);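 active means B-score under library mean minus 3 SD, initial fluorescence not abnormally high, positive integrated signal ratio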;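 further: B-score derived from integrated fluorescence ratio over the kinetic read; more negative B-score means stronger inhibition of depolarization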
TRPC4 sel inh 2 = second selectivity test of TRPC6 inhibitors: effect on mouse TRPC4; shares compounds with TRPC6 inh; HEK293 TRPC4/MOR, membrane potential dye fluorescence; channel activated by saturating DAMGO dose; inhibition, % at 10 µM; actives 42% (n = 920);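 active means compounds whose fluorescence signal differed from control wells by over 3 SD, either direction, in both duplicate plates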
TRPC4 spec = mouse TRPC4 off-target activity of TRPC6 inhibitors | actives 61% (n = 920) | HEK293 TRPC4/mu-opioid, membrane potential fluorescence | activity change, negative = inhibition, % at 10 µM | shares compounds with TRPC6 inh;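 active means rise or fall in signal beyond 3 SD of buffer-only wells in both replicate plates, either sign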;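 further: integrated kinetic ratio of fluorescence range over baseline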
HEK293 MPD ctr 2-1 = parental HEK293 nonspecific activity of TRPC6 inhibitors, second screen; shares compounds with TRPC6 inh; parental HEK293 membrane potential dye fluorescence; maximal acetylcholine challenge after compound addition; signal change vs control, % at 10 µM; actives 31% (n = 920);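 active means membrane potential signal moving either way by over 3 SD of the maximum-effect control, in both duplicate plates, meaning non-specific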
HEK293 MPD ctr-1 = parental HEK293 nonspecific activity of TRPC6 inhibitors; shares compounds with TRPC6 inh; parental HEK293 membrane potential dye fluorescence; membrane potential signal change, % at 10 µM; actives 60% (n = 920); AID 2780;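 active means membrane potential signal shifting up or down by more than 3 SD of buffer-only wells, on both duplicate plates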
HEK293 MPD ctr-2 = counter-screen for TRPC6 modulators: effect in parental HEK293 cells. shares compounds with TRPC6 inh. membrane potential dye fluorescence. membrane potential signal change, % at 10 µM. actives 51% (n = 2,400). AID 488924;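 active means membrane potential signal moves up or down beyond 5 SD from buffer-only wells, on both duplicate plates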
HEK293 MPD ctr 2-2 = second counter-screen for TRPC6 modulators: effect in parental HEK293 cells; membrane potential dye fluorescence; after compound, maximal acetylcholine stimulation; shares compounds with TRPC6 inh; inhibition, % at 10 µM; actives 14% (n = 2,400);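 active means membrane potential signal drops by more than 5 SD from the mean control signal, in both duplicate plates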
TRPC4 ctr mod = mouse TRPC4 off-target activity of TRPC6 modulators; AID 488927; actives 69% (n = 2,400); percent change from control (negative = decrease, positive = increase), % at 10 µM; shares compounds with TRPC6 inh; HEK293 TRPC4/mu-opioid, membrane potential fluorescence;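 active means membrane potential signal moved up or down beyond 5 SD of buffer control wells, in both duplicate plates, actives on both sides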
TRPC4/MOR inh 2 = mouse TRPC4 off-target activity of TRPC6 modulators, second screen; shares compounds with TRPC6 inh; HEK293 TRPC4/mu-opioid, membrane potential dye fluorescence; stimulated with maximal-effect DAMGO; inhibition, % at 10 µM; actives 55% (n = 2,400);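 active means drop in membrane potential signal beyond 5 SD of the control wells in both duplicate plates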;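 further: TRPC4 counter screen for TRPC6 hits run under conditions tuned for TRPC6 not TRPC4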
TRPC6 block conf = confirmation of mouse TRPC6 inhibitors; shares compounds with TRPC6 inh; HEK293-TRPC6, membrane potential dye, ACh-evoked depolarization; inhibition, % at 10 µM; actives 43% (n = 3,300); AID 488960;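 active means fluorescence ratio falls more than 5 SD below the full-stimulation control mean, in both duplicate runs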;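 further: integrated fluorescence ratio of peak minus minimum over baseline after agonist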
TRPC6 act confirm = mouse TRPC6 activator confirmation. shares compounds with TRPC6 inh. HEK293-TRPC6 membrane potential dye fluorescence, FDSS. activation, % at 10 µM. actives 11% (n = 2,800). AID 488961;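 active means ratio signal rise beyond 5 SD above unstimulated control wells' mean, seen in both duplicate runs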
Numbers stand for hits; – = inactive; · = no result shown; ! = not confirmed by another sample.

SMILES	DSG3 Ab inh	TRPC4 block	TRPC4 agonist	TRPC6 activator	TRPC4 potent	TRPC6 inh	HEK293 MPD ctr-2	HEK293 MPD ctr 2-2	TRPC4 ctr mod	TRPC4/MOR inh 2	TRPC6 block conf	TRPC6 act confirm	others
C/C(Cl)=C\Cn1c(N2CCCC2)nc2c1c(=O)n(C)c(=O)n2C	–	–	–	–	–	–	·	·	·	·	·	·
Cc1cc(=O)n2nc(N3CCCC(C(=O)N4CCOCC4)C3)sc2n1 (configuration not stated)	–	·	·	·	·	·	·	·	·	·	·	·
COc1cccc(Nc2nc(NCCO)c3ccccc3n2)c1	–	–	–	–	–	-11	·	·	·	·	90%	–	TRPC4 sel inh 2=40%;TRPC4 spec=-22%;HEK293 MPD ctr 2-1=27%;HEK293 MPD ctr-1=-237%
CCc1cccc(NS(=O)(=O)c2c(C)[nH]c(=O)[nH]c2=O)c1	–	–	–	–	–	–	·	·	·	·	·	·
CC(C)NC(=O)c1cnc(Sc2ncc(C(F)(F)F)cc2Cl)n1C	·	–	–	–	–	-5.7	–	–	–	–	–	–
O=C(CSCc1ccc(Br)cc1)N1CCCC1	–	–	–	–	–	–	·	·	·	·	·	·
Cc1ccc(S(=O)(=O)N2CCC(Oc3cccc(C(F)(F)F)c3)CC2)cc1	–	–	–	–	–	-7.3	·	·	·	·	–	·	TRPC4 sel inh 2=–;TRPC4 spec=–;HEK293 MPD ctr 2-1=–;HEK293 MPD ctr-1=–
O=C(NCCCc1ccccc1)C1CC1	–	–	–	–	–	–	·	·	·	·	·	·
CCCN1CNc2c(c(=O)[nH]c(=S)n2CCc2ccc(OC)c(OC)c2)C1	–	–	–	–	–	–	·	·	·	·	·	·
CCn1cnc2cc(NCc3ccncc3)ccc21	–	–	–	–	–	–	·	·	·	·	·	·
CCC1(C)Cc2c(sc3[nH]c(=S)[nH]c(=S)c23)CO1 (configuration not stated)	–	–	–	–	–	-8.87	·	·	·	·	–	–	TRPC4 sel inh 2=–;TRPC4 spec=–;HEK293 MPD ctr 2-1=–;HEK293 MPD ctr-1=–
CN(C)CCN(C(=O)c1ccco1)c1nc2cc3c(cc2s1)OCCO3	–	–	–	–	–	-5.3	-136%	–	-40%	88%	60%	–
c1ccc(CN2CCN(c3nc(NCc4ccco4)c4ccccc4n3)CC2)cc1	–	–	–	–	–	–	·	·	·	·	·	·
NC1=NC2(CCCCC2)n2c(nc3ccccc32)N1	–	–	–	–	–	–	·	·	·	·	·	·
CC(C)(C)NCc1cc(Br)ccc1OCc1cccs1	–	–	–	–	–	-11	·	·	·	·	99%	·	TRPC4 sel inh 2=39%;TRPC4 spec=64%;HEK293 MPD ctr 2-1=–;HEK293 MPD ctr-1=36%
CC(C)Cc1nnc(NC(=O)c2cc([N+](=O)[O-])ccc2N2CCOCC2)s1	–	–	–	–	–	-5.2	–	–	–	–	–	–
Cc1cccc(C(=O)N2CCc3ccccc3C2)c1[N+](=O)[O-]	–	–	–	–	–	-5.31	–	–	15.5%	–	–	–
O=C(NCC1CCCN(Cc2ccc3nonc3c2)C1)c1cccc(C(F)(F)F)c1 (configuration not stated)	–	–	–	–	–	–	·	·	·	·	·	·
CC1CCC(C(C)C)C(OC(=O)Cn2c(-c3ccccc3)[n+](C)c3ccccc32)C1 (configuration not stated)	–	–	–	12	–	-5.6!	506%	–	110%	60%	63%	176%
CCCCN(CCCC)CCCNC(=O)C12CN(Cc3ccccc3)CC1C(c1cccc([N+](=O)[O-])c1)=NO2 (configuration not stated)	–	–	–	–	–	-7.5	·	·	·	·	–	–	TRPC4 sel inh 2=60%;TRPC4 spec=–;HEK293 MPD ctr 2-1=–;HEK293 MPD ctr-1=–
COC(=O)c1ccc(CN2CCN(CCC(C)C)C(CCO)C2)cc1 (configuration not stated)	–	–	–	–	–	-5.2	99%	–	10%	–	–	·
CC(=O)c1ccc(OC(C)C)c(Cc2c(O)nc(N)[nH]c2=O)c1	–	–	–	–	–	–	·	·	·	·	·	·
COc1cc(N2CCCC2)c(OC)cc1C=O	–	–	–	–	–	-7.9	·	·	·	·	–	–	TRPC4 sel inh 2=–;TRPC4 spec=–;HEK293 MPD ctr 2-1=250%;HEK293 MPD ctr-1=–
O=C(Nc1cccc(Cl)c1)NC1CC2CCC1C2 (configuration not stated)	–	–	–	–	–	–	·	·	·	·	·	·
CC(=O)c1nnn(-c2c(F)cccc2F)c1C	·	–	–	–	–	–	·	·	·	·	·	·
SMILES	DSG3 Ab inh	TRPC4 block	TRPC4 agonist	TRPC6 activator	TRPC4 potent	TRPC6 inh	HEK293 MPD ctr-2	HEK293 MPD ctr 2-2	TRPC4 ctr mod	TRPC4/MOR inh 2	TRPC6 block conf	TRPC6 act confirm	others
CCOC(=O)C1CCCN(CCc2ccccc2)C1 (configuration not stated)	–	–	–	–	–	–	·	·	·	·	·	·
CCn1c(=O)n(CC)c2cc(NC(=O)C(C)c3ccccc3)c(Br)cc21 (configuration not stated)	–	–	–	–	–	–	·	·	·	·	·	·
Oc1ccccc1Nc1nc(NCC2CCCO2)c2ccccc2n1 (configuration not stated)	–	–	–	–	–	-15	·	·	·	·	75%	–	TRPC4 sel inh 2=28%;TRPC4 spec=-22%;HEK293 MPD ctr 2-1=–;HEK293 MPD ctr-1=-273%
O=C(NC1CCSC1)c1cccc(Cl)c1 (configuration not stated)	–	–	–	–	–	–	·	·	·	·	·	·
CC(=O)Nc1cccc(NC(=O)Nc2cccc(F)c2)c1	–	–	–	–	–	–	·	·	·	·	·	·
CCCCN(C)C1=Nc2cccc3cccc1c23	·	–	–	–	–	-7.5	-194%	–	-42%	69%	56%	–
